Assay: Permeation study in Kerski diffusion cells with PermeaPad biomimetic barrier
Format: in vitro ADME
Settings: in the investigated time interval (up to 60 min), pH 7.4, 37 °C
Summary of the method: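 Drug-loaded minitablets, composite films or solutions (0.2 mg per 0.64 cm2) placed in donor; composites applied to buffer-moistened membrane. Acceptor: 10 mM dipotassium hydrogen phosphate, pH 7.4, stirred 350 rpm, 37 °C. Samples at 5, 10, 15, 20, 25, 30, 40, 50, 60 min with medium replacement. Quantified by HPLC with fluorescence detection (excitation 278 nm); mean ± SD, n = 3.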

- cumulative drug concentration permeated: ~2.6 μg/cm^2
Compound: NC(=O)CC[C@@H]1NC(=O)[C@H](Cc2ccccc2)NC(=O)[C@H](Cc2ccc(O)cc2)NC(=O)CCSSC[C@@H](C(=O)N2CCC[C@H]2C(=O)N[C@H](CCCN=C(N)N)C(=O)NCC(N)=O)NC(=O)[C@H](CC(N)=O)NC1=O [DDAVP, 1-desamino-8-D-arginin-vasopressin]
